MITF act = increases MITF-driven TRPM1 promoter luciferase signal. SK-MEL-5 TRPM1-promoter luciferase, 24 h; % of positive control, neutral wells = 0. activation, % at 12.5 µM. 300,000 compounds, 0.75% hits. AID 588334;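 active = mean activation of at least 80% with every replicate also reaching 80%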;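 also: 0% = neutral control wells and 100% = parthenolide positive control wells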
ERAP1 inh = blocks human ERAP1 aminopeptidase activity. 340,000 compounds, 0.15% hits. inhibition, % at 10.7 µM. Q9NZ08. recombinant ERAP1, Leu-AMC fluorescence, 60 min;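 active = mean replicate inhibition of at least 30%, or all replicates individually reaching that 30% level; inactive = mean below 30% and not every replicate reaching it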;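 also: 0% = neutral control wells and 100% = L-leucinethiol positive control wells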
Cneo AK release = causes C. neoformans cell lysis; adenylate kinase release luminescence, 4 h; normalised: neutral wells 0, clomiphene wells 100; lysis activity, % at 15 µM; 360,000 compounds, 0.2% hits;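 active = mean lysis activity across replicates of at least 80%, whatever share of replicates individually reach that level; inactive = mean lysis activity below 80%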
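Assay system: C. neoformans cells. Amount: yeast cell density of 5 × 10^6 cells/mL. Technique: AK luminescence. Buffer or medium: YPD. Times: static 4 h at 37 °C with compound, 1 h detection. Dosing: single-point compound dose. Read-out: lysis from increased AK signal.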
Wnt bcat act = activates Wnt/beta-catenin signaling in a reporter cell assay; activator, plate reader; AID 743398; 300,000 compounds, 1.2% hits; activation, % at 9.35 µM; in the data active = activation above about 30%, passing the limit was not always enough;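 also: 0% = neutral control wells and 100% = positive control wells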
esBAF inh = blocks esBAF chromatin remodeling in mouse ES cells. 350,000 compounds, 2% hits. reporter increase, % at 12.5 µM. Bmi1-luciferase knock-in reporter, 24 h; 100% = twice the neutral-well signal; in the data active = activation above about 40%;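 also: 0% = median of the plate's neutral control wells and 100% = double that signal; a rise in the Bmi1 reporter signal indicates esBAF inhibition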
HIV Env fusion = inhibitors of HIV Env-mediated cell fusion. inhibition, % at 12.3 µM. 360,000 compounds, 1.1% hits. AID 651610. HeLa-JRFL Env/CEM21 cell fusion, luciferase;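 active = mean replicate inhibition score of at least 50 and every replicate individually at or above 50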;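 also: 0% = plate neutral controls and 100% = maraviroc near 300 nM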
Numbers without * were called inactive; ? = inconclusive; . = no result shown; [ ] = remark or other dose. Sampled rows, rich in hits. Any-hit rate of the full collection: about 3.5%.

SMILES	MITF act	ERAP1 inh	Cneo AK release	Wnt bcat act	esBAF inh	HIV Env fusion
CCC(C)C(=O)N1CCCC(c2nc(-c3cccs3)no2)C1 (centres undefined)	?	.	-2	?	53*	-80
O=C(C1CCOCC1)N1CC[C@@H]2[C@H](CO)Nc3ccc(Br)cc3[C@@H]21	.	-1	-12	.	1	.
Cc1ccc(C(=O)/C=C/c2ccc(-c3ccccc3[N+](=O)[O-])o2)cc1	-9	.	.	-3	.	4
O=C(NC1CCC(O)CC1)c1ccc(-c2ccc(Cl)cc2)o1 (centres undefined)	74	0	.	26	64*	-71
N#C/C(=C\c1ccc(Cl)c([N+](=O)[O-])c1)c1ccccn1	0	.	.	-1	.	-99
CCN(CC(=O)Nc1cccc(OC)c1)c1ncnc2sc(C)c(C)c12	-12	.	3	-3	8	58*
CCC[N+]1(CC#CC(O)(c2ccccc2)C2CCCCC2)CCCCC1 (centres undefined)	6	-6	.	-3	.	-27
CCOC(=O)CC(NC(=O)c1cc2cccc(OC)c2oc1=O)c1ccc(OC)cc1 (centres undefined)	59	-3	-10	6	50*	-44
COc1cccc(-c2nnc(-c3ccc4ccccc4c3)o2)c1	56	2	-11	51*	.	-103
CO[C@@H]1CN(C)C(=O)c2cc(NC(C)=O)ccc2OC[C@H](C)N(C(=O)c2ccccc2F)C[C@H]1C	.	3	-4	.	-2	.
C[C@H]1CN([C@@H](C)CO)C(=O)c2cccc(NC(=O)Nc3ccc(F)cc3)c2O[C@H]1CN(C)S(C)(=O)=O	.	1	-5	.	0	6[16.7 µM]
O=C(NC(=S)Nc1ccc(Br)cn1)c1cncc(Br)c1	-6	.	-4	.	3	-28
CO[C@@H]1CN(C)C(=O)c2cc(NC(=O)C3CCOCC3)ccc2OC[C@@H](C)N(C(C)=O)C[C@@H]1C	.	-4	-3	.	-4	-3[16.7 µM]
Cc1ccc(C(=O)Nc2ccc3cn[nH]c3c2)cc1S(=O)(=O)N1CCCCC1	12	.	-3	18	75*	.
Cn1c(=Nc2ccccc2)sc2ccccc21	36	-2	-2	20	39	.
Cc1ccc(C(=O)Nc2ccc(NC(=O)c3ccco3)c(C)c2)cc1	91*	-1	0	13	28	-18
Cc1cc(CNC(=O)c2cc(-c3ccccc3)nc3ccccc23)nn1C	1	4	.	-1	.	-6
Cc1ccc(-c2ccc([C@@H]3[C@@H](CO)N4C(=O)CN(C(=O)Nc5cccc(F)c5)C[C@@H]34)cc2)cc1	.	-2	.	.	.	.
COc1cc(C(=O)Nc2ccc3c(c2)OCCO3)ccc1OC(C)C	75	.	-14	.	?	.
Cc1sc(=NC(=O)c2ccco2)n(C)c1-c1ccc(F)cc1	101*	.	.	.	.	.
CCCCOc1ccc(NC(=O)c2cnc(C)cn2)cc1	33	.	-4	15	58*	4
Cc1ccc(SCc2cc(=O)[nH]c(Nc3nc(C)c4cccc(C)c4n3)n2)cc1	2	.	-2	.	-1	-43
CCOc1ccc(/C=C/C(=O)c2cc(Br)ccc(=O)c2O)cc1	-19	0	.	-1	.	64*
Cc1ccc(NC(=O)c2ccc3nc[nH]c3c2)c(O)c1	27	-7	-9	7	51*	0
C[C@H]1CCCCO[C@H](CN(C)CC2CC2)[C@@H](C)CN([C@@H](C)CO)C(=O)c2cc(NC(=O)Nc3ccc4c(c3)OCO4)ccc2O1	.	-1	-3	.	0	2[16.7 µM]
O=C(N/N=C/c1ccccc1)c1cc(-c2ccc3c(c2)OCO3)n[nH]1	12	-1	3	-7	49*	-14
O=[N+]([O-])c1ccc(NN=Cc2ccc(O)cc2)nc1	44	0	0	67*	95*	-107
